Measurements: ChEMBL document CHEMBL2407075, “Sulphonamido-quinoxalines: search for anticancer agent” (Eur J Med Chem, 2013)

What was measured:
Format in all cases: functional
Malme-3M = experiment: Growth inhibition of human MALME-3M cells assessed as cell growth at 10^-4 M after 48 hrs by sulforhodamine B assay; settings: read-out: Activity
SW-620 = experiment: Growth inhibition of human SW620 cells assessed as cell growth at 10^-4 M after 48 hrs by sulforhodamine B assay; settings: SW-620, 48 h, read-out: Activity
A549 = experiment: Growth inhibition of human A549/ATCC cells assessed as cell growth at 10^-4 M after 48 hrs by sulforhodamine B assay; settings: A549, 48 h, read-out: Activity
Outline: (§1)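 Five-dose NCI-60 run (0.01, 0.1, 1, 10 and 100 µM, as 10-fold dilutions from a DMSO stock made at 400× the top final level). Cells were grown in RPMI 1640 with 5% FBS and 2 mM glutamine and plated for 24 h. They were then exposed for 48 h at 37 °C and 5% CO2. TCA fixation was followed by SRB staining with A515 read-out. Percent growth was taken relative to time-zero and control plates.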

HL-60(TB) [1] = experiment: Growth inhibition of human HL-60(TB) cells assessed as cell growth at 10^-4 M after 48 hrs by sulforhodamine B assay; settings: HL-60, 48 h, read-out: Activity
Outline: (§2)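 HL-60(TB) suspension cells were treated 48 h at 37 °C within the five-dose series (0.01–100 µM), fixed with 16% final TCA and SRB-stained, read at 515 nm. Percentage growth at each concentration = (Ti−Tz)/(C−Tz)×100, or (Ti−Tz)/Tz×100 when Ti<Tz, with time-zero (Tz) and untreated control (C) plates.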

UACC-62 = experiment: Growth inhibition of human UACC62 cells assessed as cell growth at 10^-5 M after 48 hrs by sulforhodamine B assay; settings: UACC-62, 48 h, read-out: Activity
SK-MEL-5 = experiment: Growth inhibition of human SK-MEL-5 cells assessed as cell growth at 10^-5 M after 48 hrs by sulforhodamine B assay; settings: SK-MEL-5, 48 h, read-out: Activity
HOP-62 = experiment: Growth inhibition of human HOP62 cells assessed as cell growth at 10^-5 M after 48 hrs by sulforhodamine B assay; settings: HOP-62, 48 h, read-out: Activity
Outline: (§3)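 Five-dose screen at NCI. Cells in RPMI 1640 with 5% FBS and 2 mM L-glutamine, seeded at 5000–40,000 cells/well and grown 24 h at 37 °C, 5% CO2 before dosing, with time-zero plates TCA-fixed. Drug diluted from DMSO stock to 0.01, 0.1, 1, 10 and 100 µM final, 48 h. Cells fixed with cold TCA (10% final), stained with 0.4% SRB and read at 515 nm. Percent growth from Tz, control and test absorbances; GI50, TGI and LC50 from dose-response curves.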

UACC-257 = experiment: Growth inhibition of human UACC257 cells assessed as cell growth at 10^-6 M after 48 hrs by sulforhodamine B assay; settings: UACC-257, 48 h, read-out: Activity
MDA-MB-435 = experiment: Growth inhibition of human MDA-MB-435 cells assessed as cell growth at 10^-6 M after 48 hrs by sulforhodamine B assay; settings: MDA-MB-435, 48 h, read-out: Activity
M14 = experiment: Growth inhibition of human M14 cells assessed as cell growth at 10^-6 M after 48 hrs by sulforhodamine B assay; settings: M14, 48 h, read-out: Activity
LOX IMVI [2] = experiment: Growth inhibition of human LOXIMVI cells assessed as cell growth at 10^-6 M after 48 hrs by sulforhodamine B assay; settings: read-out: Activity
HCT-116 = experiment: Growth inhibition of human HCT116 cells assessed as cell growth at 10^-6 M after 48 hrs by sulforhodamine B assay; settings: HCT-116, 48 h, read-out: Activity; outline: as §3
HL-60(TB) [3] = experiment: Growth inhibition of human HL-60(TB) cells assessed as cell growth at 10^-6 M after 48 hrs by sulforhodamine B assay; settings: HL-60, 48 h, read-out: Activity; outline: as §2
MDA-MB-231 = experiment: Growth inhibition of human MDA-MB-231 cells assessed as cell growth at 10^-7 M after 48 hrs by sulforhodamine B assay; settings: MDA-MB-231, 48 h, read-out: Activity
LOX IMVI [4] = experiment: Growth inhibition of human LOXIMVI cells assessed as cell growth at 10^-7 M after 48 hrs by sulforhodamine B assay; settings: read-out: Activity
SNB-75 = experiment: Growth inhibition of human SNB75 cells assessed as cell growth at 10^-7 M after 48 hrs by sulforhodamine B assay; settings: SNB-75, 48 h, read-out: Activity
SF-295 = experiment: Growth inhibition of human SF295 cells assessed as cell growth at 10^-7 M after 48 hrs by sulforhodamine B assay; settings: SF-295, 48 h, read-out: Activity
PC-3 = experiment: Growth inhibition of human PC3 cells assessed as cell growth at 10^-8 M after 48 hrs by sulforhodamine B assay; settings: PC-3, 48 h, read-out: Activity
ACHN = experiment: Growth inhibition of human ACHN cells assessed as cell growth at 10^-8 M after 48 hrs by sulforhodamine B assay; settings: read-out: Activity; outline: as §1
OVCAR-5 = experiment: Growth inhibition of human OVCAR5 cells assessed as cell growth at 10^-8 M after 48 hrs by sulforhodamine B assay; settings: OVCAR-5, 48 h, read-out: Activity
K562 = experiment: Growth inhibition of human K562 cells assessed as cell growth at 10^-8 M after 48 hrs by sulforhodamine B assay; settings: K562, 48 h, read-out: Activity
786-0 = experiment: Growth inhibition of human 786-0 cells after 48 hrs by sulforhodamine B assay; settings: 786-0, 48 h, read-out: LC50 (the source's name)
Outline: (§4)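 Adherent cells in RPMI 1640 with 5% FBS and 2 mM L-glutamine were plated at 5000–40,000 cells/well and grown 24 h. Five concentrations (0.01–100 µM, DMSO stock) were added for 48 h at 37 °C. Cells were fixed with cold TCA (10% final) and stained with SRB, read at 515 nm. GI50 came from log concentration–growth curves against time-zero and control plates.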

[5] = Growth inhibition of human NCI-ADR-RES cells after 48 hrs by sulforhodamine B assay; settings: for CC50: read-out: LC50 (the source's name); outline: as §4
OVCAR-4 = experiment: Growth inhibition of human OVCAR4 cells after 48 hrs by sulforhodamine B assay; settings: OVCAR-4, 48 h; for CC50: read-out: LC50 (the source's name)
Outline: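 Five-dose NCI 60 screen at 0.01, 0.1, 1, 10 and 100 µM, 48 h exposure after 24 h preincubation, in RPMI 1640 with 5% FBS and 2 mM glutamine. Fixed with TCA (10% final for adherent cells, 16% for suspension cells), stained with SRB, A515 read. Percent growth uses time-zero (Tz), control and treated plates. GI50, TGI and LC50 are read from the dose-response curves.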

NCI-H522 = experiment: Growth inhibition of human NCI-H522 cells after 48 hrs by sulforhodamine B assay; settings: NCI-H522, 48 h; for CC50: read-out: LC50 (the source's name); outline: as §4
NCI-H460 = experiment: Growth inhibition of human NCI-H460 cells after 48 hrs by sulforhodamine B assay; settings: NCI-H460, 48 h; for CC50: read-out: LC50 (the source's name); outline: as §4

| Compound | growth at 100 µM (Malme-3M) [%] | growth at 100 µM (SW-620) [%] | growth at 100 µM (A549) [%] | growth at 100 µM (HL-60(TB) [1]) [%] | growth at 10 µM (UACC-62) [%] | growth at 10 µM (SK-MEL-5) [%] | growth at 10 µM (HOP-62) [%] | growth at 1 µM (UACC-257) [%] | growth at 1 µM (MDA-MB-435) [%] | growth at 1 µM (M14) [%] | growth at 1 µM (LOX IMVI [2]) [%] | growth at 1 µM (HCT-116) [%] | growth at 1 µM (HL-60(TB) [3]) [%] | growth at 0.1 µM (MDA-MB-231) [%] | growth at 0.1 µM (LOX IMVI [4]) [%] | growth at 0.1 µM (SNB-75) [%] | growth at 0.1 µM (SF-295) [%] | growth at 0.01 µM (PC-3) [%] | growth at 0.01 µM (ACHN) [%] | growth at 0.01 µM (OVCAR-5) [%] | also measured |
| --- | --- | --- | --- | --- | --- | --- | --- | --- | --- | --- | --- | --- | --- | --- | --- | --- | --- | --- | --- | --- | --- |
| O=S(=O)(Nc1ccc(Cl)cc1)c1ccc2nc(-c3ccccc3)c(-c3ccccc3)nc2c1 | 108 | 70 | 73 | 45 | -22 | -99 | 13 | 84 | 92 | 94 | 89 | 80 | 89 | 101 | 99 | 68 | 90 | 90 | 102 | 95 | growth at 0.01 µM (K562): 98%; CC50 (786-0): > 100 µM; TGI [5]: > 100 µM; CC50 [5]: > 100 µM; TGI (OVCAR-4): > 100 µM; CC50 (OVCAR-4): > 100 µM; CC50 (NCI-H522): > 100 µM; CC50 (NCI-H460): > 100 µM |
| O=S(=O)(Nc1ccccn1)c1ccc2nc(-c3ccccc3)c(-c3ccccc3)nc2c1 | 97 | 59 | 51 | 29 | -13 | -93 | 16 | 81 | 91 | 98 | 88 | 75 | 74 | 107 | 97 | 90 | 91 | 97 | 99 | 93 | growth at 0.01 µM (K562): 105%; CC50 (786-0): > 100 µM; CC50 [5]: > 100 µM; GI50 (OVCAR-4): 2.79 µM; TGI (OVCAR-4): > 100 µM; CC50 (OVCAR-4): > 100 µM; GI50 (NCI-H522): 1.6 µM; CC50 (NCI-H522): > 100 µM; TGI (NCI-H460): > 100 µM; CC50 (NCI-H460): > 100 µM |
